According to ChEMBL document CHEMBL2010802, “Melodinines M-U, cytotoxic alkaloids from Melodinus suaveolens” (J Nat Prod, 2012):

test system: A549; assay: Cytotoxicity against human A549 cells after 48 hrs by MTT assay; type: functional, cell-based; conditions: A549, 48 h
Summary of the method: (§1)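 Cells grown in RPMI-1640 or DMEM with 10% FBS, 5% CO2, 37 °C, at 1 × 10^5 cells/mL. Adherent lines (A-549, MCF-7, SMMC-7721, SW480) were left to attach 12 h before dosing; suspension HL-60 was seeded just before dosing. Exposed 48 h to 0.064, 0.32, 1.6, 8 and 40 μM in triplicate, with cisplatin as positive control. MTT viability read-out; IC50 by Reed and Muench method.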

| Compound | IC50 |
| --- | --- |
| COC(=O)C1=C2Nc3cc(OC)ccc3[C@@]23CCN2CC=C[C@@]([C@@H](C)O)(C1)[C@H]23 | 19.7 µM |
| CC[C@]12C=C[C@@H](CC(C)=O)N3CC[C@]4(C(=C(C(=O)OC)C1)Nc1ccccc14)[C@@H]32 | 0.6 µM |
| CC[C@]12C=CCN3CC[C@]4(C(=C(C(=O)OC)C1)Nc1cc(O)ccc14)[C@@H]32 | 17.6 µM |
| CC[C@]12C=CCN3CC[C@]4(C(=C(C(=O)OC)C1)Nc1ccccc14)[C@@H]32 [TABERSONINE] | 14.7 µM |
| COC(=O)C1=C2Nc3ccccc3[C@@]23CCN2[C@H](CC(C)=O)C=C[C@@]([C@@H](C)O)(C1)[C@H]23 [MELODININE R] | 3.9 µM |
| CC[C@@]12CC(C(=O)OC)=C3Nc4ccccc4[C@@]34CCN(C[C@@H]3O[C@@H]31)[C@@H]24 [LOCHNERICINE] | > 40 µM |
| CC[C@]12C=CCN3CC[C@]4(C(=C(C(=O)OC)C1)Nc1ccc(O)cc14)[C@@H]32 [MELODININE P] | > 40 µM |
| CC[C@]12C=CCN3CC[C@]4(C(=C(C(=O)OC)C1)Nc1cc(O)c(C)cc14)[C@@H]32 [MELODININE N] | 18.5 µM |
| CC[C@@]12CC(C(=O)OC)=C3Nc4ccccc4[C@@]34CCN([C@H](CC(C)=O)[C@@H]3O[C@@H]31)[C@@H]24 [MELODININE S] | 15.2 µM |
| CC[C@]12C=CCN3CC[C@]4(C(=C(C(=O)OC)C1)Nc1cc(O)c(COC)cc14)[C@@H]32 [MELODININE O] | 18.2 µM |
| COC(=O)C1=C2Nc3ccccc3[C@@]23CCN2CC=C[C@@]([C@@H](C)OC(C)=O)(C1)[C@H]23 | 15.5 µM |
| CC[C@]12C=CCN3CC[C@]4(C(=C(C(=O)OC)C1)Nc1cc(OC)ccc14)[C@@H]32 | 1 µM |

test system: MCF7; assay: Cytotoxicity against human MCF7 cells after 48 hrs by MTT assay; type: functional, cell-based; conditions: MCF7, 48 h; summary of the method: as §1

| Compound | IC50 |
| --- | --- |
| COC(=O)C1=C2Nc3cc(OC)ccc3[C@@]23CCN2CC=C[C@@]([C@@H](C)O)(C1)[C@H]23 | 21.3 µM |
| CC[C@]12C=C[C@@H](CC(C)=O)N3CC[C@]4(C(=C(C(=O)OC)C1)Nc1ccccc14)[C@@H]32 | 0.4 µM |
| CC[C@]12C=CCN3CC[C@]4(C(=C(C(=O)OC)C1)Nc1cc(O)ccc14)[C@@H]32 | > 40 µM |
| CC[C@]12C=CCN3CC[C@]4(C(=C(C(=O)OC)C1)Nc1ccccc14)[C@@H]32 [TABERSONINE] | 9.9 µM |
| COC(=O)C1=C2Nc3ccccc3[C@@]23CCN2[C@H](CC(C)=O)C=C[C@@]([C@@H](C)O)(C1)[C@H]23 [MELODININE R] | 1.8 µM |
| CC[C@@]12CC(C(=O)OC)=C3Nc4ccccc4[C@@]34CCN(C[C@@H]3O[C@@H]31)[C@@H]24 [LOCHNERICINE] | > 40 µM |
| CC[C@]12C=CCN3CC[C@]4(C(=C(C(=O)OC)C1)Nc1ccc(O)cc14)[C@@H]32 [MELODININE P] | > 40 µM |
| CC[C@]12C=CCN3CC[C@]4(C(=C(C(=O)OC)C1)Nc1cc(O)c(C)cc14)[C@@H]32 [MELODININE N] | 15 µM |
| CC[C@@]12CC(C(=O)OC)=C3Nc4ccccc4[C@@]34CCN([C@H](CC(C)=O)[C@@H]3O[C@@H]31)[C@@H]24 [MELODININE S] | 7 µM |
| CC[C@]12C=CCN3CC[C@]4(C(=C(C(=O)OC)C1)Nc1cc(O)c(COC)cc14)[C@@H]32 [MELODININE O] | 15.7 µM |
| COC(=O)C1=C2Nc3ccccc3[C@@]23CCN2CC=C[C@@]([C@@H](C)OC(C)=O)(C1)[C@H]23 | 14.2 µM |
| CC[C@]12C=CCN3CC[C@]4(C(=C(C(=O)OC)C1)Nc1cc(OC)ccc14)[C@@H]32 | 0.2 µM |

test system: HL-60; assay: Cytotoxicity against human HL60 cells after 48 hrs by MTT assay; type: functional, cell-based; conditions: HL-60, 48 h; summary of the method: as §1

| Compound | IC50 |
| --- | --- |
| COC(=O)C1=C2Nc3cc(OC)ccc3[C@@]23CCN2CC=C[C@@]([C@@H](C)O)(C1)[C@H]23 | 6.3 µM |
| CC[C@]12C=C[C@@H](CC(C)=O)N3CC[C@]4(C(=C(C(=O)OC)C1)Nc1ccccc14)[C@@H]32 | 0.2 µM |
| CC[C@]12C=CCN3CC[C@]4(C(=C(C(=O)OC)C1)Nc1cc(O)ccc14)[C@@H]32 | 6 µM |
| CC[C@]12C=CCN3CC[C@]4(C(=C(C(=O)OC)C1)Nc1ccccc14)[C@@H]32 [TABERSONINE] | 4.5 µM |
| COC(=O)C1=C2Nc3ccccc3[C@@]23CCN2[C@H](CC(C)=O)C=C[C@@]([C@@H](C)O)(C1)[C@H]23 [MELODININE R] | 0.7 µM |
| CC[C@@]12CC(C(=O)OC)=C3Nc4ccccc4[C@@]34CCN(C[C@@H]3O[C@@H]31)[C@@H]24 [LOCHNERICINE] | 15.5 µM |
| CC[C@]12C=CCN3CC[C@]4(C(=C(C(=O)OC)C1)Nc1ccc(O)cc14)[C@@H]32 [MELODININE P] | 28.1 µM |
| CC[C@]12C=CCN3CC[C@]4(C(=C(C(=O)OC)C1)Nc1cc(O)c(C)cc14)[C@@H]32 [MELODININE N] | 3.5 µM |
| CC[C@@]12CC(C(=O)OC)=C3Nc4ccccc4[C@@]34CCN([C@H](CC(C)=O)[C@@H]3O[C@@H]31)[C@@H]24 [MELODININE S] | 4.8 µM |
| CC[C@]12C=CCN3CC[C@]4(C(=C(C(=O)OC)C1)Nc1cc(O)c(COC)cc14)[C@@H]32 [MELODININE O] | 10 µM |
| COC(=O)C1=C2Nc3ccccc3[C@@]23CCN2CC=C[C@@]([C@@H](C)OC(C)=O)(C1)[C@H]23 | 5.8 µM |
| CC[C@]12C=CCN3CC[C@]4(C(=C(C(=O)OC)C1)Nc1cc(OC)ccc14)[C@@H]32 | 0.5 µM |

test system: SW480; assay: Cytotoxicity against human SW480 cells after 48 hrs by MTT assay; type: functional, cell-based; conditions: SW480, 48 h; summary of the method: as §1

| Compound | IC50 |
| --- | --- |
| COC(=O)C1=C2Nc3cc(OC)ccc3[C@@]23CCN2CC=C[C@@]([C@@H](C)O)(C1)[C@H]23 | 13.1 µM |
| CC[C@]12C=C[C@@H](CC(C)=O)N3CC[C@]4(C(=C(C(=O)OC)C1)Nc1ccccc14)[C@@H]32 | 0.5 µM |
| CC[C@]12C=CCN3CC[C@]4(C(=C(C(=O)OC)C1)Nc1cc(O)ccc14)[C@@H]32 | > 40 µM |
| CC[C@]12C=CCN3CC[C@]4(C(=C(C(=O)OC)C1)Nc1ccccc14)[C@@H]32 [TABERSONINE] | 12.1 µM |
| COC(=O)C1=C2Nc3ccccc3[C@@]23CCN2[C@H](CC(C)=O)C=C[C@@]([C@@H](C)O)(C1)[C@H]23 [MELODININE R] | 1.6 µM |
| CC[C@@]12CC(C(=O)OC)=C3Nc4ccccc4[C@@]34CCN(C[C@@H]3O[C@@H]31)[C@@H]24 [LOCHNERICINE] | > 40 µM |
| CC[C@]12C=CCN3CC[C@]4(C(=C(C(=O)OC)C1)Nc1ccc(O)cc14)[C@@H]32 [MELODININE P] | > 40 µM |
| CC[C@]12C=CCN3CC[C@]4(C(=C(C(=O)OC)C1)Nc1cc(O)c(C)cc14)[C@@H]32 [MELODININE N] | 15.1 µM |
| CC[C@@]12CC(C(=O)OC)=C3Nc4ccccc4[C@@]34CCN([C@H](CC(C)=O)[C@@H]3O[C@@H]31)[C@@H]24 [MELODININE S] | 13.5 µM |
| CC[C@]12C=CCN3CC[C@]4(C(=C(C(=O)OC)C1)Nc1cc(O)c(COC)cc14)[C@@H]32 [MELODININE O] | 14.9 µM |
| COC(=O)C1=C2Nc3ccccc3[C@@]23CCN2CC=C[C@@]([C@@H](C)OC(C)=O)(C1)[C@H]23 | 15 µM |
| CC[C@]12C=CCN3CC[C@]4(C(=C(C(=O)OC)C1)Nc1cc(OC)ccc14)[C@@H]32 | 2.4 µM |

test system: SMMC-7721; assay: Cytotoxicity against human SMMC7721 cells after 48 hrs by MTT assay; type: functional, cell-based; conditions: SMMC-7721, 48 h; summary of the method: as §1

| Compound | IC50 |
| --- | --- |
| COC(=O)C1=C2Nc3cc(OC)ccc3[C@@]23CCN2CC=C[C@@]([C@@H](C)O)(C1)[C@H]23 | 16 µM |
| CC[C@]12C=C[C@@H](CC(C)=O)N3CC[C@]4(C(=C(C(=O)OC)C1)Nc1ccccc14)[C@@H]32 | 0.3 µM |
| CC[C@]12C=CCN3CC[C@]4(C(=C(C(=O)OC)C1)Nc1cc(O)ccc14)[C@@H]32 | 15.5 µM |
| CC[C@]12C=CCN3CC[C@]4(C(=C(C(=O)OC)C1)Nc1ccccc14)[C@@H]32 [TABERSONINE] | 5.6 µM |
| COC(=O)C1=C2Nc3ccccc3[C@@]23CCN2[C@H](CC(C)=O)C=C[C@@]([C@@H](C)O)(C1)[C@H]23 [MELODININE R] | 3.3 µM |
| CC[C@@]12CC(C(=O)OC)=C3Nc4ccccc4[C@@]34CCN(C[C@@H]3O[C@@H]31)[C@@H]24 [LOCHNERICINE] | 24.7 µM |
| CC[C@]12C=CCN3CC[C@]4(C(=C(C(=O)OC)C1)Nc1ccc(O)cc14)[C@@H]32 [MELODININE P] | > 40 µM |
| CC[C@]12C=CCN3CC[C@]4(C(=C(C(=O)OC)C1)Nc1cc(O)c(C)cc14)[C@@H]32 [MELODININE N] | 15.5 µM |
| CC[C@@]12CC(C(=O)OC)=C3Nc4ccccc4[C@@]34CCN([C@H](CC(C)=O)[C@@H]3O[C@@H]31)[C@@H]24 [MELODININE S] | 11.2 µM |
| CC[C@]12C=CCN3CC[C@]4(C(=C(C(=O)OC)C1)Nc1cc(O)c(COC)cc14)[C@@H]32 [MELODININE O] | 15.2 µM |
| COC(=O)C1=C2Nc3ccccc3[C@@]23CCN2CC=C[C@@]([C@@H](C)OC(C)=O)(C1)[C@H]23 | 6 µM |
| CC[C@]12C=CCN3CC[C@]4(C(=C(C(=O)OC)C1)Nc1cc(OC)ccc14)[C@@H]32 | 1.1 µM |
